The record followed here is ChEMBL document CHEMBL1123440, “Mitomycin C analogues with increased metal complexing ability” (J Med Chem, 1986).

Molecules are shown by their SMILES.

What is called logP is a log measure of how a compound divides between an organic and an aqueous phase. High values mean a more lipophilic compound, low ones a more hydrophilic compound. The T/C is the result in the treated group divided by that in the control group, in per cent.

Data set [1] is described as follows: Partition coefficient (logP). The settings on record: octanol/water. It counts as physicochemical. A digest of the protocol:
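Shake-flask distribution between n-octanol and water containing phosphate buffer at pH 7.4, run by the Hansch method.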

Data set [2] has as its system P388. The data set is described as follows: (§1) Antitumor activity against P-388 leukemia in mice, activity is expressed as maximum effect (% T/C) = MST(median survival time) treated/ MST control in the presence of compound only. The format is functional, Mus musculus. Put shortly:
(§2)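 P388 ascites, 10⁶ cells implanted ip in female CDF1 mice. Six mice per dose of analogue, with 10 saline-injected controls. Each test group carried its own mitomycin C positive control, six mice per dose. Read-out is median survival time (MST). %T/C = MST treated/MST control × 100, taken at the optimal dose. MED is the dose giving %T/C 125. 30-day survivors were counted.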

The subject of data set [3] is P388. Nature of the data set: Antitumor activity against P-388 leukemia in mice, activity is expressed as Optimal dose. It counts as functional, Mus musculus. A digest of the protocol: as §2
The nature of data set [4]: Ratio value, Optimal dose / Minimum effective dose. It counts as functional. Put shortly:
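Therapeutic ratio from the P388 ip survival test in female CDF1 mice (10⁶ ascites cells). Calculated as optimal dose divided by minimum effective dose. The minimum effective dose is the dose giving %T/C 125.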

Data set [5] relates to P388. The data set is described as follows: Antitumor activity against P-388 leukemia in mice, activity is expressed as maximum effect (% T/C) = MST(median survival time) treated/ MST control in the present of Mitomycin C. It counts as functional, Mus musculus. A digest of the protocol: as §2
The test system of data set [6] is P388. The data set is described as follows: Antitumor activity against P-388 leukemia in mice, activity is expressed as Minimum effective dose. The settings on record: Mus musculus, read-out: MED. The format is functional. A digest of the protocol:
as §2

The species entered for data set [7] is Mus musculus. The data set is described as follows: Compound was tested for antitumor activity against P-388 leukemia in mice, activity is expressed as maximum effect (% T/C) = MST(median survival time) treated/ MST control in the presence of compound only; 132->344. It counts as functional. A digest of the protocol: as §2
The species named for data set [8] is Mus musculus. The data set is described as follows: Compound was tested for antitumor activity against P-388 leukemia in mice, activity is expressed as Optimal dose; 3.2-4.8. The format is functional.
The species named for data set [9] is Mus musculus. The description is as §1. The format is functional. A digest of the protocol: as §2
For data set [10], the species on record is Mus musculus. Nature of the data set: Compound was tested for antitumor activity against P-388 leukemia in mice, activity is expressed as maximum effect (% T/C) = MST(median survival time) treated/ MST control in the pr. The format is functional. A digest of the protocol:
as §2

In turn, `CO[C@@]12C(COC(N)=O)C3=C(C(=O)C(C)=C(NCCCN(CCO)CCO)C3=O)N1CC1NC12` (stereo partly drawn) returned a logP in [1] of -0.36. Moreover, the T/C amounted to 137% in [2] and 279% in data set [5]. Besides, the OD in data set [3] amounted to 25.6 mg/kg. In addition, the Ratio in data set [4] stood at 1. Also, in data set [6], the minimal effective dose amounted to 25.6 mg/kg.
In the case of `CO[C@@]12C(COC(N)=O)C3=C(C(=O)C(C)=C(NCCNCCO)C3=O)N1CC1NC12` (stereo partly drawn), in data set [1], the logP was -0.57. Further, the T/C in data set [2] amounted to 133%; in data set [5], 156%. This compound gave an OD in [3] of 12.8 mg/kg. Further, in data set [4], the Ratio was 1. In addition, the minimal effective dose in data set [6] was 12.8 mg/kg.
Turning to `CO[C@@]12C(COC(N)=O)C3=C(C(=O)C(C)=C(N(CCN)CCN)C3=O)N1CC1NC12` (stereo partly drawn), the values for the T/C in data set [2] and in [5] were 129% and 276%, respectively. Also, the OD in [3] was 25.6 mg/kg. Further, in data set [4], the Ratio turned out to be 8. The minimal effective dose in data set [6] stood at 3.2 mg/kg.
Regarding `CO[C@@]12C(COC(N)=O)C3=C(C(=O)C(C)=C(NCC(O)CO)C3=O)N1CC1NC12` (stereo partly drawn), the T/C was determined as 175% in data set [2] and 205% in data set [5]. The OD in data set [3] was 25.6 mg/kg. In data set [4], the Ratio turned out to be 4. For the same compound, the minimal effective dose in data set [6] is 6.4 mg/kg.
As to `CO[C@@]12[C@H](COC(N)=O)C3=C(C(=O)C(C)=C(N)C3=O)N1C[C@@H]1N[C@@H]12` [MITOMYCIN], in data set [7], the T/C was 132%. Besides, the OD in data set [8] amounted to 3.2 mg/kg. Also, in data set [4], the Ratio was 24. Further, in data set [6], the minimal effective dose was 0.2 mg/kg.
As for `CO[C@@]12C(COC(N)=O)C3=C(C(=O)C(C)=C(NCC(O)CN)C3=O)N1CC1NC12` (stereo partly drawn), the values for the T/C in data set [2] and in data set [5] were 122% and more than 344%, respectively. In addition, in data set [3], the OD was 12.8 mg/kg. For the same compound, in [6], the minimal effective dose stood at 12.8 mg/kg.
On to `CCOC(=O)C(CO)NC1=C(C)C(=O)C2=C(C1=O)C(COC(N)=O)[C@@]1(OC)C3NC3CN21` (stereo partly drawn), for which the figures for the T/C in [2] and in [5] were 156% and 194%, respectively. The compound further returned an OD in data set [3] of 25.6 mg/kg. Also, the minimal effective dose in data set [6] came to 3.2 mg/kg.
The compound `CO[C@@]12C(COC(N)=O)C3=C(C(=O)C(C)=C(NCCc4ccncc4)C3=O)N1CC1NC12` (stereo partly drawn) registered a logP in data set [1] of 0.31. The T/C in data set [9] came out at 167%; in data set [5], 233%. The compound further returned an OD in data set [3] of 25.6 mg/kg. Also, the Ratio in [4] turned out to be 8. The minimal effective dose in [6] came out at 3.2 mg/kg.
As for `CO[C@@]12C(COC(N)=O)C3=C(C(=O)C(C)=C(NC(C)C(=O)O)C3=O)N1CC1NC12` (stereo partly drawn), the T/C in [2] worked out at 109%; in data set [5] it was 132%. The OD in [3] was 12.8 mg/kg.
`CO[C@@]12C(COC(N)=O)C3=C(C(=O)C(C)=C(NCCc4ccccn4)C3=O)N1CC1NC12` (stereo partly drawn) yielded a logP in data set [1] of -0.09. Moreover, the values for the T/C in data set [2] and in [10] were more than 375% and 319%, respectively. This compound returned an OD in [3] of 25.6 mg/kg. The Ratio in data set [4] is 128. Besides, the minimal effective dose in data set [6] worked out at 0.2 mg/kg.
`CO[C@@]12C(COC(N)=O)C3=C(C(=O)C(C)=C(NC(CO)C(=O)O)C3=O)N1CC1NC12` (stereo partly drawn): the T/C in data set [2] turned out to be 138%; in data set [5], 263%. In data set [3], the OD was 25.6 mg/kg. Moreover, the minimal effective dose in data set [6] is 6.4 mg/kg.
Regarding `CO[C@@]12C(COC(N)=O)C3=C(C(=O)C(C)=C(NCCCCN=C(N)N)C3=O)N1CC1NC12` (stereo partly drawn), the T/C in data set [2] is reported as 156%; in data set [5], 263%. Moreover, the OD in data set [3] was determined as 25.6 mg/kg. Moreover, the Ratio in data set [4] worked out at 16. In addition, in [6], the minimal effective dose was determined as 1.6 mg/kg.
In the same order, the values of `CO[C@@]12C(COC(N)=O)C3=C(C(=O)C(C)=C(NCCc4ccco4)C3=O)N1CC1NC12` (stereo partly drawn) are 328%, 156%, 25.6 mg/kg, 16 and 1.6 mg/kg.
Compound `CO[C@@]12C(COC(N)=O)C3=C(C(=O)C(C)=C(NCCNc4ccc([N+](=O)[O-])cn4)C3=O)N1CC1NC12` (stereo partly drawn) came in with a logP in data set [1] of 0.77. The values for the T/C in data set [2] and in data set [5] were 144% and 250%, respectively. Further, the OD in data set [3] amounted to 12.8 mg/kg. Also, the Ratio in data set [4] came to 8. In addition, in data set [6], the minimal effective dose was 2.6 mg/kg.
As for `CO[C@@]12C(COC(N)=O)C3=C(C(=O)C(C)=C(NC(CCN=C(N)N)C(=O)O)C3=O)N1CC1NC12` (stereo partly drawn), the values for the T/C in data set [2] and in [5] were 138% and 263%, respectively. This compound registered an OD in [3] of 25.6 mg/kg. In [6], the minimal effective dose came out at 6.4 mg/kg.
The compound `CO[C@@]12C(COC(N)=O)C3=C(C(=O)C(C)=C(NCCNCCN)C3=O)N1CC1NC12` (stereo partly drawn) registered a logP in data set [1] of -1.14. For the same compound, the T/C in [2] was found to be 100%; in [5], 178%.
On to `CO[C@@]12C(COC(N)=O)C3=C(C(=O)C(C)=C(NCc4ccccn4)C3=O)N1CC1NC12` (stereo partly drawn), for which, in data set [1], the logP is -0.09. Besides, the T/C amounted to 233% in data set [2] and 272% in data set [5]. Further, the OD in [3] was 25.6 mg/kg. For the same compound, in [4], the Ratio is 16. In addition, the minimal effective dose in [6] was 1.6 mg/kg.
For the compound `CO[C@@]12C(COC(N)=O)C3=C(C(=O)C(C)=C(NCCC(=O)O)C3=O)N1CC1NC12` (stereo partly drawn), the T/C in data set [2] came to 133%; in data set [5] it was 194%. Moreover, the OD in data set [3] is 25.6 mg/kg. Moreover, the minimal effective dose in data set [6] was found to be 25.6 mg/kg.
`CO[C@@]12C(COC(N)=O)C3=C(C(=O)C(C)=C(NCCCN)C3=O)N1CC1NC12` (stereo partly drawn) yielded a logP in data set [1] of -1.3. Besides, the values for the T/C in data set [2] and in data set [5] were 147% and 279%, respectively. The OD in data set [3] came to 25.6 mg/kg. In data set [4], the Ratio came out at 4. Also, the minimal effective dose in data set [6] was 6.4 mg/kg.
As for `COC(=O)C(CCSC)NC1=C(C)C(=O)C2=C(C1=O)C(COC(N)=O)[C@@]1(OC)C3NC3CN21` (stereo partly drawn), the values for the T/C in data set [2] and in data set [5] were 131% and 250%, respectively. The OD in data set [3] amounted to 6.4 mg/kg. In data set [6], the minimal effective dose came out at 3.2 mg/kg.
In the case of `CO[C@@]12C(COC(N)=O)C3=C(C(=O)C(C)=C(NCCc4c[nH]cn4)C3=O)N1CC1NC12` (stereo partly drawn), in [1], the logP was -0.19. Besides, the values for the T/C in [2] and in data set [5] were 163% and 213%, respectively. The OD in data set [3] was 25.6 mg/kg. In data set [4], the Ratio came to 16. In addition, the minimal effective dose in data set [6] is 1.6 mg/kg.
On to `CO[C@@]12C(COC(N)=O)C3=C(C(=O)C(C)=C(NCCC(N)C(=O)O)C3=O)N1CC1NC12` (stereo partly drawn), for which the T/C is 139% in data set [2] and 206% in data set [5]. The OD in data set [3] came out at 25.6 mg/kg. Also, the minimal effective dose in data set [6] came to 6.4 mg/kg.
For `CO[C@@]12C(COC(N)=O)C3=C(C(=O)C(C)=C(NCCOCCO)C3=O)N1CC1NC12` (stereo partly drawn), the log partition coefficient (logP) in data set [1] was -0.71. Moreover, the T/C in data set [2] came to 181%; in data set [5], 213%. In [3], this compound showed an OD of 25.6 mg/kg. In addition, in data set [4], the Ratio was determined as 64. Further, in [6], the minimal effective dose amounted to 0.4 mg/kg.
For `CO[C@@]12C(COC(N)=O)C3=C(C(=O)C(C)=C(N(C)CCc4ccccn4)C3=O)N1CC1NC12` (stereo partly drawn), the logP in [1] came to 0.37. Also, the T/C in data set [2] is listed as 300%; in data set [5] it was 319%. In [3], this compound showed an OD of 12.8 mg/kg. For the same compound, the Ratio in data set [4] is more than 64. In [6], the minimal effective dose is less than 0.2 mg/kg.
